For assay [1], the target named is T1, Estrogen receptor (Rattus norvegicus) (UniProt P06211+Q62986). Briefly: Oral estrogenic activity in 21 day old immature ovariectomized rats at 200 ug. The class given is functional. In a few lines: (§1)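 Rats dosed orally with compound suspended in 0.5% (carboxymethyl)cellulose, 10 animals per dose, daily for 4 days starting on the day of ovariectomy. Autopsy on the day after the last dose. Read-outs were the increase in uterine weight and cornification of vaginal smears, taken from animals with open vaginas, compared against a standard estrogen.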

The species named for assay [2] is Rattus norvegicus. Nature of the assay: Antifertility activity measured as minimum protective dose for prevention of pregnancy in rats. Type of assay: functional. The arrangement: unit not given here. In a few lines: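 Oral dosing in adult cycling female rats selected in the proestrous phase, 10 animals per dose, with treatment starting on the day of proestrus.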

For assay [3], the target named is T1, Estrogen receptor (Rattus norvegicus). Nature of the assay: Oral estrogenic activity in 21 day old immature ovariectomized rats at 1000 ug. Type of assay: functional. In a few lines: as §1
Assay [4] shares this target. Nature of the assay: Oral estrogenic activity in 21 day old immature ovariectomized rats at 500 ug. Type of assay: functional. The procedure, abridged: as §1
Assay [5] is filed under the species Rattus norvegicus. Briefly: Separation of antifertility from estrogenic activity in rats was measured. Type of assay: functional.
For assay [6], the target named is T1, Estrogen receptor (Rattus norvegicus).

In turn, `C[C@]12CC[C@@H]3c4ccc(O)cc4CC[C@H]3[C@@H]1CC[C@@]2(O)/C=C/[Si](c1ccccc1)(c1ccccc1)c1ccccc1` showed an Estrogenic potency in assay [1] of 0. The compound further returned an Antifertility potency in assay [2] of 0.
For `CCC(C#C[C@]1(O)CC[C@H]2[C@@H]3CCc4cc(O)ccc4[C@H]3CC[C@@]21C)(CC)CC`, the Estrogenic potency in assay [3] was determined as 0. The same compound had an Antifertility potency in assay [2] of 0.
For the compound `C=C([C@]1(O)CC[C@H]2[C@@H]3CCc4cc(O)ccc4[C@H]3CC[C@@]21C)[Si](c1ccccc1)(c1ccccc1)c1ccccc1`, the Estrogenic potency in assay [1] was found to be 0. Further, the Antifertility potency in assay [2] was 0.
Consider `C=C([C@]1(O)CC[C@H]2[C@@H]3CCc4cc(O)ccc4[C@H]3CC[C@@]21C)[Si](CCCC)(CCCC)CCCC`, for which the Estrogenic potency in assay [4] came to 0. Further, the Antifertility potency in assay [2] was determined as 0.
As for `CCCC[Si](C=C[C@]1(O)CC[C@H]2[C@@H]3CCc4cc(O)ccc4[C@H]3CC[C@@]21C)(CCCC)CCCC`, the Estrogenic potency in assay [3] was determined as 0. Also, in assay [2], the Antifertility potency turned out to be 0.
In the case of `C[C@]12CC[C@@H]3c4ccc(O)cc4CC[C@H]3[C@@H]1CC[C@@]2(O)C#C[Si](C)(C)CCC(F)(F)F`, the Separation in assay [5] is recorded as 8. In assay [2], this compound came in with an Antifertility potency of 150. Besides, the Estrogenic potency in assay [6] amounted to 19.
For `CC[Si](C)(C#C[C@]1(O)CC[C@H]2[C@@H]3CCc4cc(O)ccc4[C@H]3CC[C@@]21C)CC` the same measures were 15, 600 and 40.
As to `CC[Si]1(C#C[C@]2(O)CC[C@H]3[C@@H]4CCc5cc(O)ccc5[C@H]4CC[C@@]32C)CCCC1`, the Separation in assay [5] was 4.2. In assay [2], this compound came in with an Antifertility potency of 500. In assay [6], this compound gave an Estrogenic potency of 120.
`CC[Si](C#C[C@]1(O)CC[C@H]2[C@@H]3CCc4cc(O)ccc4[C@H]3CC[C@@]21C)(CC)c1ccccc1` returned a Separation in assay [5] of 10. This compound also yielded an Antifertility potency in assay [2] of 150. The Estrogenic potency in assay [6] came out at 17.
Taken in the same sequence, the figures for `C[C@]12CC[C@@H]3c4ccc(O)cc4CC[C@H]3[C@@H]1CC[C@@]2(O)C#C[Si](C)(C)CCl` were 9, 150 and 17.
Taken in the same sequence, the figures for `C[C@]12CC[C@@H]3c4ccc(O)cc4CC[C@H]3[C@@H]1CC[C@@]2(O)C#C[Si](C)(C)CBr` were 7.4, 200 and 27.
As to `CCCC[Si](C)(C)C#C[C@]1(O)CC[C@H]2[C@@H]3CCc4cc(O)ccc4[C@H]3CC[C@@]21C`, in assay [5], the Separation was 15. The compound also gave an Antifertility potency in assay [2] of 300. The compound also returned an Estrogenic potency in assay [6] of 20.
Regarding `C=C[Si](C)(C#C[C@]1(O)CC[C@H]2[C@@H]3CCc4cc(O)ccc4[C@H]3CC[C@@]21C)CC` (some centres undefined), the Separation in assay [5] is 11. The compound further showed an Antifertility potency in assay [2] of 300. For the same compound, the Estrogenic potency in assay [6] amounted to 28.
As for `C[C@]12CC[C@@H]3c4ccc(O)cc4CC[C@H]3[C@@H]1CC[C@@]2(O)C#C[Si]1(C)CCCCC1`, in assay [5], the Separation is 10. In addition, the Antifertility potency in assay [2] amounted to 250. In assay [6], this compound showed an Estrogenic potency of 25.
In assay [5], `C[C@]12CC[C@@H]3c4ccc(O)cc4CC[C@H]3[C@@H]1CC[C@@]2(O)C#C[Si](C)(C)C(Cl)Cl` registered a Separation of 17. This compound also displayed an Antifertility potency in assay [2] of 300. This compound displayed an Estrogenic potency in assay [6] of 18.
Take `C=CC[Si](C#C[C@]1(O)CC[C@H]2[C@@H]3CCc4cc(O)ccc4[C@H]3CC[C@@]21C)(CC)CC`: the Separation in assay [5] came out at 7. In assay [2], this compound showed an Antifertility potency of 300. The compound also yielded an Estrogenic potency in assay [6] of 44.
For `CCC[Si](C#C[C@]1(O)CC[C@H]2[C@@H]3CCc4cc(O)ccc4[C@H]3CC[C@@]21C)(CCC)CCC` the same measures were 8, 200 and 25.
In turn, `C=C([C@]1(O)CC[C@H]2[C@@H]3CCc4cc(O)ccc4[C@H]3CC[C@@]21C)[Si](CCC)(CCC)CCC` yielded a Separation in assay [5] of 4. The Antifertility potency in assay [2] is reported as 2. In assay [6], this compound yielded an Estrogenic potency of 0.5.

For the origin of these results see ChEMBL document CHEMBL1123923, “Steroidal silicon side-chain analogues as potential antifertility agents” (1987).
